ChEMBL document CHEMBL4715833, “Design, synthesis, in-vitro, in-vivo and in-silico studies of pyrrolidine-2,5-dione derivatives as multitarget anti-inflammatory agents” (Eur J Med Chem, 2020)

Tests used:
[1] = molecular target: T1, Prostaglandin G/H synthase 1 (Ovis aries, UniProt P05979); assay: Inhibition of sheep COX1 using arachidonic acid as substrate preincubated for 5 mins followed by substrate addition and measured after 5 mins by UV-visible spectrophotometric method
T1 sequence (P05979 whole entry): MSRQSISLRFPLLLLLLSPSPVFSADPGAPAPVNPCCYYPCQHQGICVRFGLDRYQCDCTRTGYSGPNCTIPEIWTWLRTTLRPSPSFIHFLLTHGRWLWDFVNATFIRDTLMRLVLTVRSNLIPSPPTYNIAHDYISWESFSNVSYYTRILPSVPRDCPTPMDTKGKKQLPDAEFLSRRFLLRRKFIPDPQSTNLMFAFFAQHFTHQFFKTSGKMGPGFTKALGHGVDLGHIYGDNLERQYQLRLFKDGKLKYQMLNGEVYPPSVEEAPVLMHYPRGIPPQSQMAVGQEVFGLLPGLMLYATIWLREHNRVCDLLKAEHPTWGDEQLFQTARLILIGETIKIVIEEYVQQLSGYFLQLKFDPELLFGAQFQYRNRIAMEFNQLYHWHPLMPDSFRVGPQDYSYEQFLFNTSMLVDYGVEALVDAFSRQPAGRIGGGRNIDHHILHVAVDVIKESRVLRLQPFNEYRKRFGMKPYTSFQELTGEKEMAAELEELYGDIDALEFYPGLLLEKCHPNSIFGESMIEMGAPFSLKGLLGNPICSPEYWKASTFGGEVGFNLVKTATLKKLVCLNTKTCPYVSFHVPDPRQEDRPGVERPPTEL
Procedure, shortened: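 Enzymes activated for 5 min on ice with cofactor solution of 0.9 mM glutathione, hematin and 0.24 mM TMPD in 0.1 M Tris-HCl pH 8.0; COX-2 at 300 units/ml. Reaction started with 30 mM arachidonic acid stock, run 5 min, absorbance read at 570 nm. IC50 taken from inhibition-vs-concentration plots as means of three determinations. SI = IC50(COX-1)/IC50(COX-2).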

[2] = Inhibition of trypsin (unknown origin) using casein as substrate preincubated for 5 mins followed by substrate addition and measured after 20 mins; design: species or system Homo sapiens
Procedure, shortened: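 Trypsin 0.06 mg/ml in 20 mM Tris-HCl pH 7.4 with compound at 31.25–1000 µg/ml, 5 min at 37 °C. 0.8% (w/v) casein added, 20 min further, stopped with 70% perchloric acid. After centrifugation, supernatant absorbance read at 217 nm against buffer blank. % inhibition against control; IC50 from plot; three runs.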

[3] = Acute toxicity in ip dosed Swiss albino mouse assessed as mortality administered as single dose; assay type: organism-based; conditions: in vivo
Procedure, shortened: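 Swiss albino mice of either sex (30-35 g), housed at 22-25 °C with 12 h light/dark and free food and water. Single i.p. dose; the saline control got 10 mL/kg. Deaths were counted 24 h after dosing. Dose table lists groups of 8 male and 8 female mice given 5 to 2000 mg/kg.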

[4] = Acute toxicity in Swiss albino mouse assessed as change in clinical sign of eyes at 1000 mg/kg, ip administered as single dose measured after 4 hrs; assay type: organism-based; conditions: in vivo
Procedure, shortened: (§1)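 Swiss albino mice of either sex (30-35 g), kept at 22-25 °C on a 12 h light/dark cycle with free food and water. Single i.p. dose; controls received normal saline 10 mL/kg. Animals were watched at random for allergic or abnormal behavioural signs during the first 4 h.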

[5] = Acute toxicity in Swiss albino mouse assessed as clinical changes in skin at 1000 mg/kg, ip administered as single dose measured after 4 hrs; assay type: organism-based; conditions: in vivo; procedure, shortened: as §1
[6] = Acute toxicity in Swiss albino mouse assessed as clinical changes in fur at 1000 mg/kg, ip administered as single dose measured after 4 hrs; assay type: organism-based; conditions: in vivo; procedure, shortened: as §1
[7] = Acute toxicity in Swiss albino mouse assessed as clinical changes in respiratory rate at 1000 mg/kg, ip administered as single dose measured after 4 hrs; assay type: organism-based; conditions: in vivo; procedure, shortened: as §1
[8] = Acute toxicity in Swiss albino mouse assessed as clinical changes in piloerection at 1000 mg/kg, ip administered as single dose measured after 4 hrs; assay type: organism-based; conditions: in vivo; procedure, shortened: as §1
[9] = Acute toxicity in Swiss albino mouse assessed as clinical changes in perspiration at 1000 mg/kg, ip administered as single dose measured after 4 hrs; assay type: organism-based; conditions: in vivo; procedure, shortened: as §1
[10] = Acute toxicity in Swiss albino mouse assessed as clinical changes in urinary incontinence at 1000 mg/kg, ip administered as single dose measured after 4 hrs; assay type: organism-based; conditions: in vivo; procedure, shortened: as §1
[11] = Acute toxicity in Swiss albino mouse assessed as changes in central nervous system at 1000 mg/kg, ip administered as single dose measured after 4 hrs; assay type: organism-based; conditions: in vivo; procedure, shortened: as §1
[12] = Acute toxicity in Swiss albino mouse assessed as ptosis at 1000 mg/kg, ip administered as single dose measured after 4 hrs; assay type: organism-based; conditions: in vivo; procedure, shortened: as §1
[13] = Acute toxicity in Swiss albino mouse assessed as change in gait at 1000 mg/kg, ip administered as single dose measured after 4 hrs; assay type: organism-based; conditions: in vivo; procedure, shortened: as §1
[14] = Acute toxicity in Swiss albino mouse assessed as convulsion at 1000 mg/kg, ip administered as single dose measured after 4 hrs; assay type: organism-based; conditions: in vivo; procedure, shortened: as §1
[15] = Acute toxicity in Swiss albino mouse assessed as tremor at 1000 mg/kg, ip administered as single dose measured after 4 hrs; assay type: organism-based; conditions: in vivo; procedure, shortened: as §1
Mus musculus [16] = assay: Antiinflammatory activity against carrageenan-induced paw edema in Swiss mouse assessed as inhibition of paw edema at 25 mg/kg administered 30 mins prior to carrageenan challenge and measured after 1 hr by […]-method (reference value: 7.66 +/- 3.753%); assay type: functional; conditions: 1.5 h, time 90 min
Mus musculus [17] = assay: Antiinflammatory activity against carrageenan-induced paw edema in Swiss mouse assessed as inhibition of paw edema at 50 mg/kg administered 30 mins prior to carrageenan challenge and measured after 1 hr by […]-method (reference value: 7.66 +/- 3.753%); assay type: functional; conditions: 1.5 h, time 90 min
Mus musculus [18] = assay: Antiinflammatory activity against carrageenan-induced paw edema in Swiss mouse assessed as inhibition of paw edema at 100 mg/kg administered 30 mins prior to carrageenan challenge and measured after 1 hr by […]-method (reference value: 7.66 +/- 3.753%); assay type: functional; conditions: 1.5 h, time 90 min
Mus musculus [19] = assay: Antiinflammatory activity against carrageenan-induced paw edema in Swiss mouse assessed as inhibition of paw edema at 25 mg/kg administered 30 mins prior to carrageenan challenge and measured after 5 hrs by […]-method (reference value: 7.31 +/- 3.204%); assay type: functional; conditions: time 5.5 hrs
Mus musculus [20] = assay: Antiinflammatory activity against carrageenan-induced paw edema in Swiss mouse assessed as inhibition of paw edema at 100 mg/kg administered 30 mins prior to carrageenan challenge and measured after 5 hrs by […]-method (reference value: 7.31 +/- 3.204%); assay type: functional; conditions: time 5.5 hrs
Mus musculus [21] = assay: Antiinflammatory activity in bradykinin-induced paw edema in Balb/c mouse assessed as inhibition of paw edema at 100 mg/kg, ip administered 1 hr prior to bradykinin challenge and measured after 3 hrs relative to control; assay type: functional; conditions: time 4 hrs
Procedure, shortened: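 BALB/c mice of either sex (30–35 g), 8 per group, dosed i.p. with 10% DMSO, reference drug or compound (100 mg/kg). After 1 h, subplantar irritant: PGE2 0.01 µg/ml, bradykinin 20 µg/ml, histamine 0.1 ml of 1 mg/ml, or leukotriene 10 µg/ml.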

| Compound | IC50 [1] [µM] | IC50 [2] [µM] | LD50 [3] [mg/kg] | Activity [4] | Activity [5] | Activity [6] | Activity [7] | Activity [8] | Activity [9] | Activity [10] | Activity [11] | Activity [12] | Activity [13] | Activity [14] | Activity [15] | inhibition in vivo at 25 mg/kg (Mus musculus [16]) [%] | inhibition in vivo at 50 mg/kg (Mus musculus [17]) [%] | inhibition in vivo at 100 mg/kg (Mus musculus [18]) [%] | inhibition in vivo at 25 mg/kg (Mus musculus [19]) [%] | inhibition in vivo at 100 mg/kg (Mus musculus [20]) [%] | also measured |
| --- | --- | --- | --- | --- | --- | --- | --- | --- | --- | --- | --- | --- | --- | --- | --- | --- | --- | --- | --- | --- | --- |
| O=C1CCCCC1C1CC(=O)N(Cc2ccccc2)C1=O (configuration not stated) | 62.6 | 17.5 | 1000 | Non-Toxic | Non-Toxic | Non-Toxic | Non-Toxic | Non-Toxic | Non-Toxic | Non-Toxic | Non-Toxic | Non-Toxic | Non-Toxic | Non-Toxic | Non-Toxic | 24.3 | 34.5 | 44.7 | 23.4 | 55.1 | inhibition in vivo at 100 mg/kg (Mus musculus [21]): 12.4% |
| Cc1ccc(C(=O)CC2CC(=O)N(c3ccc(S(N)(=O)=O)cc3)C2=O)cc1 (configuration not stated) | 30.9 | 15.3 | 1000 | Non-Toxic | Non-Toxic | Non-Toxic | Non-Toxic | Non-Toxic | Non-Toxic | Non-Toxic | Non-Toxic | Non-Toxic | Non-Toxic | Non-Toxic | Non-Toxic | 45.6 | 51.5 | 55.2 | 56.6 | 68.2 | inhibition in vivo at 100 mg/kg (Mus musculus [21]): 27.1% |
